Key:
Assay type in all cases: functional
Chenopodium album [1] = assay: Post-emergence herbicidal activity against Chenopodium album assessed as growth inhibition at 75 g.a.i./ha applied at two-leaf stage measured after 15 days; details: 360 h, read-out: GI
Procedure, shortened: (§1)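 Pot-grown weeds sown 5 mm deep in greenhouse clay soil (pH 6.5, 1.7% organic matter, CEC 12.9 cmol/kg) at 22-25 °C. Stock diluted with water and sprayed post-emergence: dicots at 2-leaf stage, monocots at 1-leaf stage. Untreated and DMF solvent controls were included. % growth inhibition was scored visually versus untreated controls after 15 days. Triplicates averaged.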

Digitaria sanguinalis [2] = assay: Post-emergence herbicidal activity against Digitaria sanguinalis (hairy crabgrass) assessed as growth inhibition at 75 g.a.i./ha applied at one-leaf stage measured after 15 days; details: 360 h, read-out: GI; procedure, shortened: as §1
Echinochloa crus-galli [3] = assay: Post-emergence herbicidal activity against Echinochloa crus-galli (barnyard grass) assessed as growth inhibition at 75 g.a.i./ha applied at one-leaf stage measured after 15 days; details: 360 h, read-out: GI; procedure, shortened: as §1
Chenopodium album [4] = assay: Pre-emergence herbicidal activity against Chenopodium album assessed as growth inhibition at 75 g.a.i./ha applied 24 hr after seeds were sown measured after 15 days; details: read-out: GI
Procedure, shortened: (§2)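 Weeds sown 5 mm deep in pots of greenhouse clay soil (pH 6.5, 37.5% clay, CEC 12.9 cmol/kg) and grown at 22-25 °C. Water-diluted formulation was applied pre-emergence 24 h after sowing. Untreated and DMF solvent controls were included. Growth inhibition was visually rated in % against untreated controls after 15 days, as the mean of triplicates.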

Amaranthus [5] = assay: Pre-emergence herbicidal activity against Amaranthus ascendens assessed as growth inhibition at 75 g.a.i./ha applied 24 hr after seeds were sown measured after 15 days; details: read-out: GI; procedure, shortened: as §2
Abutilon theophrasti [6] = assay: Post-emergence herbicidal activity against Abutilon theophrasti (velvetleaf) assessed as growth inhibition at 75 g.a.i./ha applied at two-leaf stage measured after 15 days; details: 360 h, read-out: GI; procedure, shortened: as §1
Echinochloa crus-galli [7] = assay: Pre-emergence herbicidal activity against Echinochloa crus-galli (barnyard grass) assessed as growth inhibition at 75 g.a.i./ha applied 24 hr after seeds were sown measured after 15 days; details: read-out: GI; procedure, shortened: as §2
Digitaria sanguinalis [8] = assay: Pre-emergence herbicidal activity against Digitaria sanguinalis (hairy crabgrass) assessed as growth inhibition at 75 g.a.i./ha applied 24 hr after seeds were sown measured after 15 days; details: read-out: GI; procedure, shortened: as §2
Amaranthus [9] = assay: Post-emergence herbicidal activity against Amaranthus ascendens assessed as growth inhibition at 75 g.a.i./ha applied at two-leaf stage measured after 15 days; details: 360 h, read-out: GI; procedure, shortened: as §1
Abutilon theophrasti [10] = assay: Pre-emergence herbicidal activity against Abutilon theophrasti (velvetleaf) assessed as growth inhibition at 75 g.a.i./ha applied 24 hr after seeds were sown measured after 15 days; details: read-out: GI; procedure, shortened: as §2
Setaria viridis [11] = assay: Pre-emergence herbicidal activity against Setaria viridis (green foxtail) assessed as growth inhibition at 75 g.a.i./ha applied 24 hr after seeds were sown measured after 15 days; details: read-out: GI
Procedure, shortened: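 Preliminary pre-emergence screen at a single rate of 75 g a.i./ha. Stock diluted with water and sprayed on greenhouse pots 24 h after seeds were sown 5 mm deep in clay soil (pH 6.5, 1.7% organic matter); grown at 22-25 °C. Untreated and DMF solvent controls included; triplicate. Visual % growth inhibition vs untreated after 15 days, averaged and banded (>80% top band).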

Setaria viridis [12] = assay: Post-emergence herbicidal activity against Setaria viridis (green foxtail) assessed as growth inhibition at 75 g.a.i./ha applied at one-leaf stage measured after 15 days; details: 360 h, read-out: GI; procedure, shortened: as §1

Compound | inhibition of growth at 75 g/ha (Chenopodium album [1]) [%] | inhibition of growth at 75 g/ha (Digitaria sanguinalis [2]) [%] | inhibition of growth at 75 g/ha (Echinochloa crus-galli [3]) [%] | inhibition of growth at 75 g/ha (Chenopodium album [4]) [%] | inhibition of growth at 75 g/ha (Amaranthus [5]) [%] | inhibition of growth at 75 g/ha (Abutilon theophrasti [6]) [%] | inhibition of growth at 75 g/ha (Echinochloa crus-galli [7]) [%] | inhibition of growth at 75 g/ha (Digitaria sanguinalis [8]) [%] | inhibition of growth at 75 g/ha (Amaranthus [9]) [%] | inhibition of growth at 75 g/ha (Abutilon theophrasti [10]) [%] | inhibition of growth at 75 g/ha (Setaria viridis [11]) [%] | inhibition of growth at 75 g/ha (Setaria viridis [12]) [%]
CCOC(=O)C(c1ccccc1)N1C(=O)C(C)Oc2cc(F)c(N3C(=O)C4=C(CCCC4)C3=O)cc21 (configuration not stated) | > 80 | 50 | < 50 | 50 | 50 | > 80 | > 80 | > 80 | > 80 | 50 | > 80 | 50
CCOC(=O)CN1C(=O)COc2cc(F)c(N3C(=O)c4ccccc4C3=O)cc21 | > 80 | < 50 | < 50 | 50 | 50 | > 80 | < 50 | < 50 | > 80 | 50 | < 50 | < 50
CCOC(=O)C(CC)N1C(=O)COc2cc(F)c(N3C(=O)C4=C(CCCC4)C3=O)cc21 (configuration not stated) | > 80 | 50 | 50 | 50 | 50 | > 80 | 50 | 50 | > 80 | > 80 | 50 | 50
COC(=O)CN1C(=O)C(C)Oc2cc(F)c(N3C(=O)C4=C(CCCC4)C3=O)cc21 (configuration not stated) | > 80 | 50 | < 50 | > 80 | > 80 | > 80 | < 50 | < 50 | > 80 | > 80 | < 50 | 50
C#CCN1C(=O)COc2cc(F)c(N3C(=O)c4ccc(F)cc4C3=O)cc21 | > 80 | > 80 | > 80 | > 80 | > 80 | > 80 | > 80 | > 80 | > 80 | > 80 | > 80 | > 80
CCOC(=O)CN1C(=O)COc2cc(F)c(N3C(=O)c4cc(Cl)c(Cl)cc4C3=O)cc21 | 50 | < 50 | < 50 | < 50 | < 50 | 50 | < 50 | < 50 | 50 | < 50 | < 50 | < 50
CCOC(=O)C(C)N1C(=O)COc2cc(F)c(N3C(=O)C4=C(CCCC4)C3=O)cc21 (configuration not stated) | > 80 | > 80 | > 80 | > 80 | > 80 | > 80 | < 50 | 50 | > 80 | > 80 | 50 | > 80
CCC(C(=O)OC)N1C(=O)COc2cc(F)c(N3C(=O)C4=C(CCCC4)C3=O)cc21 (configuration not stated) | > 80 | 50 | < 50 | < 50 | < 50 | > 80 | < 50 | < 50 | > 80 | < 50 | < 50 | 50
CCOC(=O)C(C)N1C(=O)COc2cc(F)c(N3C(=O)c4ccc([N+](=O)[O-])cc4C3=O)cc21 (configuration not stated) | < 50 | < 50 | < 50 | 50 | < 50 | < 50 | < 50 | < 50 | < 50 | < 50 | < 50 | < 50
CCOC(=O)CN1C(=O)COc2cc(N3C(=O)c4ccccc4C3=O)c(F)cc21 | < 50 | < 50 | < 50 | < 50 | < 50 | < 50 | < 50 | < 50 | < 50 | < 50 | < 50 | < 50
CCOC(=O)CN1C(=O)COc2cc(F)c(N3C(=O)C4=C(CCCC4)C3=O)cc21 | > 80 | < 50 | < 50 | > 80 | > 80 | > 80 | < 50 | < 50 | > 80 | > 80 | < 50 | < 50
CCOC(=O)CN1C(=O)C(C)Oc2cc(F)c(N3C(=O)C4=C(CCCC4)C3=O)cc21 (configuration not stated) | > 80 | < 50 | < 50 | > 80 | > 80 | > 80 | < 50 | < 50 | > 80 | > 80 | < 50 | < 50
CCOC(=O)CN1C(=O)COc2cc(F)c(N3C(=O)c4ccc(C)cc4C3=O)cc21 | 50 | < 50 | < 50 | < 50 | < 50 | 50 | < 50 | < 50 | 50 | < 50 | < 50 | < 50
COC(=O)CN1C(=O)COc2cc(F)c(N3C(=O)c4ccccc4C3=O)cc21 | > 80 | < 50 | < 50 | 50 | 50 | > 80 | < 50 | < 50 | > 80 | 50 | < 50 | < 50
CCOC(=O)C(c1ccccc1)N1C(=O)COc2cc(F)c(N3C(=O)C4=C(CCCC4)C3=O)cc21 (configuration not stated) | > 80 | > 80 | 50 | > 80 | > 80 | > 80 | < 50 | 50 | > 80 | 50 | 50 | > 80
CCOC(=O)CN1C(=O)COc2cc(N3C(=O)c4ccc(C)cc4C3=O)c(F)cc21 | < 50 | < 50 | < 50 | < 50 | < 50 | < 50 | < 50 | < 50 | < 50 | < 50 | < 50 | < 50

From ChEMBL document CHEMBL3045743, “Synthesis and herbicidal activity of isoindoline-1,3-dione substituted benzoxazinone derivatives containing a carboxylic ester group” (J Agric Food Chem, 2009)
